# Arbovirus inh: antivirals against arbovirus infection; arbovirus infection cell-based antiviral screen; actives 0.37% (n = 200,000); inhibition, % at 10 µM; AID 1251; in the data active = inhibition above about 30%
# TNAP inh no acc: blocks human TNAP activity with no phosphate acceptor present; P05186; purified TNAP, CDP-star luminescence, 30 min; inhibition, % at 20 µM; actives 0.26% (n = 200,000); AID 1012;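 active = tissue-nonspecific alkaline phosphatase inhibition above about 50% at 20 µM in the single-dose screen, limit read from the data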
# Target sequence (P05186 whole entry, looked up): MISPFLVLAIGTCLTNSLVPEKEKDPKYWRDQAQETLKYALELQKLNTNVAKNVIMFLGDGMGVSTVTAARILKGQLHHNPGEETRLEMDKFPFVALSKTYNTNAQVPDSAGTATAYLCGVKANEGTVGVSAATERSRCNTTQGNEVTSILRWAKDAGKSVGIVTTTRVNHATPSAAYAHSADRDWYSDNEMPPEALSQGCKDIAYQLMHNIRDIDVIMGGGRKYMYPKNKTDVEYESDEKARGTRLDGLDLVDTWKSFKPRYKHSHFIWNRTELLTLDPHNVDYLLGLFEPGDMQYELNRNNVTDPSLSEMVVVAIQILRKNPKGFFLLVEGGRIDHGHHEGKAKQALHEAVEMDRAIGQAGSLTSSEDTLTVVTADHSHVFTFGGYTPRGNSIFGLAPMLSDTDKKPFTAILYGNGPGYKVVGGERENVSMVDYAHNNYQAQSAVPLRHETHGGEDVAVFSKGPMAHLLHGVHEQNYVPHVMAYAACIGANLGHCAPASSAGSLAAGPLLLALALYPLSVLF
# TNAP act hiacc: activators of human TNAP at high phosphate acceptor concentration | activation factor at 20 µM | 200,000 tested, under 10 active | AID 1136 | purified TNAP, CDP-star luminescence, 1 M DEA, 30 min; hits give high values; 0 = EDTA background, 1 = DMSO-only activity;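 active = activation factor at least 2 at 20 µM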
#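 Measured by: Luminescent substrate turnover signal | Test system: Human TNAP | Input: TNAP 1/800 final | Dosing: 20 µM single point | Schedule: 30 min, room temperature | Controls: EDTA wells as negative control, DMSO wells as positive control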
# TNAP inh hiacc: blocks human TNAP under high phosphate acceptor concentration; actives 0.03% (n = 200,000); P05186; inhibition, % at 20 µM; purified TNAP, CDP-star luminescence, 1 M DEA; AID 1135;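 active = over 50% inhibition of tissue-nonspecific alkaline phosphatase at 20 µM in the single-dose screen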
# WT yeast gro inh: growth inhibition of WT yeast, mitochondrial fusion screen. mitochondrial fusion phenotypic screen, WT strain. inhibition, % at 10 µM. actives 2.1% (n = 190,000). AID 1362; in the data active = inhibition above about 58%; tested in S. cerevisiae
# Numbers stand for hits; n = inactive; x = no result given. Hits are enriched below; roughly 2.6% of the tested compounds scored in any of these assays.
SMILES,Arbovirus inh,TNAP inh no acc,TNAP act hiacc,TNAP inh hiacc,WT yeast gro inh
COc1cc(C(=O)O)ccc1OCC(=O)N1CCOCC1,n,n,n,n,n
CCCCCNCC(=O)Nc1cccc(C(=O)Nc2cccc(C(F)(F)F)c2)c1,n,n,n,n,78.4
O=C(COC(=O)c1cc(Cl)ccc1[N+](=O)[O-])Nc1cccc2ccccc12,n,n,n,n,n
CN1CCN(c2ncnc3c2c(-c2ccccc2)cn3-c2ccc(F)cc2)CC1,n,n,n,n,n
COc1ccc(NCC(=O)Nc2ccc(C#N)cc2)cc1Cl,n,n,n,n,n
COc1cccc(C(=O)NNC2OC(CO)C(O)C2O)c1 (stereo not given),n,n,n,n,n
Cc1cccc(Nc2ncnc3ccc(Br)cc23)c1,n,n,n,n,n
COC(=O)Nc1sc(C(=O)N(C)C)c(C)c1C(=O)OC,n,n,n,n,n
O=S(=O)(NCCC(c1ccc(F)cc1)c1ccco1)c1ccccc1 (stereo not given),n,n,n,n,60
CC(C)COP(=O)(OCC(C)C)C(Nc1ccccc1)c1ccc(F)cc1 (stereo not given),n,n,n,n,n
Cc1nnc(SCC(=O)c2ccccc2)n1Cc1ccccc1,n,n,n,n,n
CCc1ccc(CN(C)C(=O)CCc2nc3ccccc3n(-c3ccc(OC)cc3)c2=O)cc1,n,n,n,n,58
CC1(C)NC(=O)N(CC(=O)O)C1=O,n,n,n,n,n
O=C(OC1CCCCC1)c1ccc(NC(=O)c2ccco2)cc1,n,n,n,n,71
COc1ccc(NC(=O)c2cccc(Cn3cc(Br)cn3)c2)cn1,n,n,n,n,n
COc1cc(C2C(C#N)=C(N)Oc3n[nH]c(-c4cccs4)c32)cc(OC)c1O (stereo not given),n,54,n,n,n
CCOC(=O)C1=C(c2ccccc2)N=C2SCC(=O)N2C1c1ccc2c(c1)OCO2 (stereo not given),n,n,n,n,60
CC1CN(c2oc(Cc3cccc4ccccc34)nc2C#N)CC(C)O1 (stereo not given),n,n,n,n,61
c1ccc2c(c1)oc1c(N3CCOCC3)ncnc12,n,n,n,n,n
COc1cc(/C=C/C(=O)Nc2nnc(C(C)(C)C)s2)cc(OC)c1OC,31,n,n,n,n
CCc1cc2ccccc2nc1SCC(=O)Nc1cc(OC)c(OC)cc1C(=O)O,n,n,n,n,n
O=C(O)c1ccccc1C(=O)Nc1ccc(Oc2cccc3ccccc23)cc1,n,n,n,n,n
Cc1cc(Nc2ccccc2)nn1C(=O)c1ccc([N+](=O)[O-])cc1,n,n,n,n,n
COc1cc(C(=O)Nc2sc(C)c(C)c2C(=O)O)cc(OC)c1OC,44,n,n,n,n
CSC(=O)CC(=O)NC(=O)c1ccccc1,n,n,n,n,n
SMILES,Arbovirus inh,TNAP inh no acc,TNAP act hiacc,TNAP inh hiacc,WT yeast gro inh
COc1cc(/C=C2/SC(=S)NC2=O)ccc1OS(=O)(=O)c1ccc(C)cc1,n,n,n,n,73
CCOc1ccc(Cn2c3ccc(OC)cc3c3nc4ccccc4nc32)cc1OC,n,n,n,n,n
O=C(NCCN1CCOCC1)N1c2ccccc2Sc2ccccc21,n,n,n,n,n
CCOc1ccc(C(=O)C(CCC(CN(C)C)C(=O)c2ccc(OCC)cc2)CN(C)C)cc1 (stereo not given),n,n,n,n,63.6
CSc1cccc(CN2CCC(CO)(Cc3cccc(C(F)(F)F)c3)CC2)c1,n,n,n,n,n
CC1=CC(C)(C)N(S(=O)(=O)c2ccc(C)cc2)c2ccc(C)cc21,n,n,n,n,63
Brc1cccc(CN2CCCCCCC2)c1,n,n,n,n,n
COc1ccc2c(c1)CCc1c(C(=O)N3CCOCC3)noc1-2,n,n,n,n,n
C/C(=N\N=C(/N)SC1CC(=O)N(c2ccc(Cl)cc2)C1=O)c1cccs1 (stereo not given),n,n,n,n,60
CCCCOC(=O)c1ccc(NC(=S)NC(=O)c2c(Br)c(C)nn2C)cc1,n,n,n,n,n
CSc1nsc2nc(=O)c(/C=C3\C(C)=Nc4ccccc43)c(N)n12,32,n,n,n,n
Cc1ccc(OCCCCn2cnc3ccccc32)cc1,n,n,n,n,65.1
Clc1cccc(Cl)c1Cn1cnc2c(N3CCCCCC3)ncnc21,n,n,n,n,75
Cc1ccc(NS(=O)(=O)c2ccc(OCC(=O)NCC3CCCO3)cc2)cc1 (stereo not given),n,n,n,n,n
c1ccc(OCCCCn2cnc3ccccc32)cc1,n,n,n,n,n
Cc1ccc(-n2c(N)c(C#N)c(-c3ccccc3)c(C#N)c2=O)cc1,n,n,n,n,70
C/C(=N\OCC(=O)Nc1ccc(F)c(F)c1F)c1cc2ccccc2o1,n,n,n,n,n
O=C1CCC(C(=O)N2CCC(CO)(Cc3ccc(Cl)cc3)CC2)=NN1,n,n,n,n,n
Cn1c(N)c(C(=O)c2cc(-c3ccccn3)nc3ccccc23)c(=O)[nH]c1=O,n,n,n,n,n
CCn1nc(C)c(C(=O)Nc2cc(Oc3cc(C)cc(C)c3)cc([N+](=O)[O-])c2)c1C,n,n,n,n,68.7
CN1CCN(c2ccc(Cl)cc2NC(=O)/C=C/c2ccc(F)cc2)CC1,n,n,n,n,83
O=C(COc1ccc(-c2ccccc2)cc1)N/N=C/c1cc(O)ccc1Br,n,n,n,n,96
CC1(C)C2CC=C(/C=N/NC(=S)NCCc3ccccc3)C1C2 (stereo not given),n,n,n,n,66
Cc1ccc(C2SCCN2C(=O)c2ccc([N+](=O)[O-])cc2)cc1 (stereo not given),n,n,n,n,n
CNC(=S)N/N=C/C1=CCC2CC1C2(C)C (stereo not given),n,n,n,n,n
SMILES,Arbovirus inh,TNAP inh no acc,TNAP act hiacc,TNAP inh hiacc,WT yeast gro inh
FC(F)(F)c1cccc(OCCN2CCN(Cc3ccccc3)CC2)c1,n,n,n,n,n
COc1cc(/C=C2/C(=O)c3cccc([N+](=O)[O-])c3C2=O)c(Br)cc1O,n,66.2,n,n,n
CCCN1Cc2cccc(C(=O)N3CCN(c4cc(Cl)ccc4C)CC3)c2C1=O,47,n,n,n,n
CCC(C)NCCOc1ccc(C)cc1[N+](=O)[O-] (stereo not given),n,n,n,n,n
COC(=O)C1=C(C)N(Cc2ccco2)C(=O)N[C@@H]1c1cccc(C(F)(F)F)c1,31.7,n,n,n,n
CCCCCCOc1ccc(N2C(=O)CC(S/C(N)=N/N=C(\C)c3cccs3)C2=O)cc1 (stereo not given),n,n,n,n,n
COc1ccc(C/C(=N\O)c2ccc(OC)cc2)cc1,n,n,n,n,x
CC(C)=CCC/C(C)=C/Cc1c(O)ccc(C(=O)/C=C/c2ccc(O)cc2)c1O,n,n,n,n,95
